Source: ChEMBL document CHEMBL1138245, “Discovery of N1-(6-chloroimidazo[2,1-b][1,3]thiazole-5-sulfonyl)tryptamine as a potent, selective, and orally active 5-HT(6) receptor agonist” (J Med Chem, 2007)
The source made the active and inactive calls. No cut-off for these calls is given here.

Key:
[1] = Ratio of drug level in brain to plasma in rat at 3 mg/kg, ip or 100 mg/kg, po; type: ADME, organism-based; details: read-out: BPR
Outline: (§1)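 Rats given a single dose, 3 mg/kg ip or 100 mg/kg oral; drug concentrations measured in plasma and brain at timed points after dosing; brain/plasma concentration ratio calculated.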

[2] = Ratio of drug level in brain to plasma in Sprague-Dawley rat at 100 mg/kg, po after 1 hr; type: ADME, organism-based; parameters: dose 100 mg/kg, route oral; details: read-out: BPR; outline: as §1
[3] = Volume of distribution in rat at 1 mg/kg, iv; type: ADME, organism-based; parameters: dose 1 mg/kg, route intravenous; details: in vivo, read-out: Vdss
[4] = biological target: 5-hydroxytryptamine receptor 4 (Homo sapiens) (UniProt Q13639); assay: Inhibition of human 5HT4 receptor expressed in CHO cells at 100 nM; type: cell-based
[5] = species: Rattus norvegicus; assay: Decrease in water intake in schedule-induced polydipsia rat model; type: functional, organism-based
[6] = Ratio of drug level in brain to plasma in Sprague-Dawley rat at 3 mg/kg, ip after 0.25 hr; type: ADME, organism-based; parameters: dose 3 mg/kg, route intraperitoneal; details: read-out: BPR; outline: as §1
[7] = Cmax in rat at 10 mg/kg, po; type: ADME, organism-based; parameters: dose 10 mg/kg, route oral; details: in vivo
[8] = biological target: Beta-2 adrenergic receptor (Homo sapiens) (UniProt P07550); assay: Displacement of radio ligand from beta-2 adrenergic receptor at 10 nM
[9] = Cmax in dog at 5 mg/kg, po; type: ADME, organism-based, Canis lupus familiaris; parameters: dose 5 mg/kg, route oral; details: in vivo
[10] = species: Rattus norvegicus; assay: Effect on water intake in non-SIP rat model; type: functional, organism-based
[11] = Metabolic stability in human liver microsomes; type: ADME, Microsome
[12] = Drug level in Sprague-Dawley rat brain at 100 mg/kg, po after 4 hrs; type: ADME, organism-based; parameters: dose 100 mg/kg, route oral; details: read-out: Drug uptake
Outline: (§2)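 Rats given a single 3 mg/kg ip or 100 mg/kg oral dose; plasma and brain concentrations measured over time to assess brain/plasma ratio.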

[13] = Ratio of drug level in brain to plasma in Sprague-Dawley rat at 3 mg/kg, ip after 4 hrs; type: ADME, organism-based; parameters: dose 3 mg/kg, route intraperitoneal; details: read-out: BPR; outline: as §1
[14] = Tmax in dog at 5 mg/kg, po; type: ADME, organism-based, Canis lupus familiaris; parameters: dose 5 mg/kg, route oral; details: in vivo
[15] = Drug level in Sprague-Dawley rat plasma at 3 mg/kg, ip after 2 hrs; type: ADME, organism-based; parameters: dose 3 mg/kg, route intraperitoneal; outline: as §2
[16] = Metabolic stability in mouse liver microsomes; type: ADME, Microsome
[17] = AUC in dog at 1 mg/kg, iv; type: ADME, organism-based, Canis lupus familiaris; parameters: dose 1 mg/kg, route intravenous; details: plasma
[18] = biological target: 5-hydroxytryptamine receptor 7 (Homo sapiens, UniProt P34969); assay: Displacement of [3H]LSD from human 5HT7 receptor expressed in CHO cells; type: cell-based
Outline: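 Human 5-HT₇ clone stably expressed in CHO cells; binding measured by [³H]LSD displacement; Ki determined in triplicate.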

[19] = Half life in dog at 5 mg/kg, po; type: ADME, organism-based, Canis lupus familiaris; parameters: dose 5 mg/kg, route oral; details: in vivo
[20] = Drug level in Sprague-Dawley rat plasma at 100 mg/kg, po after 4 hrs; type: ADME, organism-based; parameters: dose 100 mg/kg, route oral; outline: as §2
[21] = Permeability in parallel artificial membrane; type: ADME; details: PAMPA; read-out: permeability
Outline: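 Parallel artificial membrane permeability assay (PAMPA); permeability reported in cm/s; triplicate determinations, standard error <20%.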

[22] = biological target: 5-hydroxytryptamine receptor 1D (Homo sapiens) (UniProt P28221); assay: Displacement of [3H]5HT from human 5HT1D receptor expressed in CHO cells at 1 uM; type: cell-based
[23] = Ratio of drug level in brain to plasma in Sprague-Dawley rat at 3 mg/kg, ip after 2 hrs; type: ADME, organism-based; parameters: dose 3 mg/kg, route intraperitoneal; details: read-out: BPR; outline: as §1
[24] = Oral bioavailability in rat at 10 mg/kg; type: ADME, organism-based; details: in vivo
[25] = Clearance in rat at 1 mg/kg, iv; type: ADME, organism-based; parameters: dose 1 mg/kg, route intravenous; details: in vivo
[26] = AUC in rat at 10 mg/kg, po; type: ADME, organism-based; parameters: dose 10 mg/kg, route oral; details: plasma
[27] = Volume of distribution in dog at 1 mg/kg, iv; type: ADME, organism-based, Canis lupus familiaris; parameters: dose 1 mg/kg, route intravenous; details: in vivo, read-out: Vdss
[28] = tested on: Rattus norvegicus; assay: Increase in GABA level in rat frontal cortex at 10 mg/kg, sc; type: functional, organism-based; parameters: dose 10 mg/kg
Outline: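 Frontal cortex extracellular GABA, glutamate and norepinephrine measured in rats after 10 mg/kg sc; in antagonist tests, 5-HT₆ antagonist 10 mg/kg sc given before agonist; comparison with vehicle, significance P < 0.05.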

[29] = Half life in rat at 1 mg/kg, iv; type: ADME, organism-based; parameters: dose 1 mg/kg, route intravenous; details: in vivo
[30] = Drug level in Sprague-Dawley rat brain at 3 mg/kg, ip after 4 hrs; type: ADME, organism-based; parameters: dose 3 mg/kg, route intraperitoneal; details: read-out: Drug uptake; outline: as §2
[31] = biological target: 5-hydroxytryptamine receptor 2A (Homo sapiens) (UniProt P28223); assay: Displacement of [125I]DOI from human 5HT2A receptor expressed in CHO cells at 1 uM; type: cell-based
[32] = biological target: 5-hydroxytryptamine receptor 1B (Homo sapiens) (UniProt P28222); assay: Displacement of [3H]5-HT from human 5HT1B receptor expressed in CHO cells at 1 uM; type: cell-based
[33] = Drug level in Sprague-Dawley rat plasma at 3 mg/kg, ip after 0.5 hr; type: ADME, organism-based; parameters: dose 3 mg/kg, route intraperitoneal; outline: as §2
[34] = Drug level in Sprague-Dawley rat brain at 3 mg/kg, ip after 1 hr; type: ADME, organism-based; parameters: dose 3 mg/kg, route intraperitoneal; details: read-out: Drug uptake; outline: as §2
[35] = Drug level in Sprague-Dawley rat plasma at 3 mg/kg, ip after 4 hrs; type: ADME, organism-based; parameters: dose 3 mg/kg, route intraperitoneal; outline: as §2

Chain of 5-hydroxytryptamine receptor 7 (P34969 whole entry): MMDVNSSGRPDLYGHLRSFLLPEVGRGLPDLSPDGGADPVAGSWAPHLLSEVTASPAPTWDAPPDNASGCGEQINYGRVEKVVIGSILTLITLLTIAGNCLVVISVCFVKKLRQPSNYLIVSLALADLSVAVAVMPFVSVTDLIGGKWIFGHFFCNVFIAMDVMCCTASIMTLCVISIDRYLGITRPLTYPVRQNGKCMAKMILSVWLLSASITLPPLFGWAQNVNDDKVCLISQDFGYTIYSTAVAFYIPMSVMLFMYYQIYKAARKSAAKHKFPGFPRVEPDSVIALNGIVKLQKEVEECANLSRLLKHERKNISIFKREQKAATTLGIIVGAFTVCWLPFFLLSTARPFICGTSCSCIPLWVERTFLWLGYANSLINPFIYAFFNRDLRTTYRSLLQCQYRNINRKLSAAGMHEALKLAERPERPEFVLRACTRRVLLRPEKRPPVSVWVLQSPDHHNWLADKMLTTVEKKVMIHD
Chain of 5-hydroxytryptamine receptor 1D (Homo sapiens) (P28221 whole entry): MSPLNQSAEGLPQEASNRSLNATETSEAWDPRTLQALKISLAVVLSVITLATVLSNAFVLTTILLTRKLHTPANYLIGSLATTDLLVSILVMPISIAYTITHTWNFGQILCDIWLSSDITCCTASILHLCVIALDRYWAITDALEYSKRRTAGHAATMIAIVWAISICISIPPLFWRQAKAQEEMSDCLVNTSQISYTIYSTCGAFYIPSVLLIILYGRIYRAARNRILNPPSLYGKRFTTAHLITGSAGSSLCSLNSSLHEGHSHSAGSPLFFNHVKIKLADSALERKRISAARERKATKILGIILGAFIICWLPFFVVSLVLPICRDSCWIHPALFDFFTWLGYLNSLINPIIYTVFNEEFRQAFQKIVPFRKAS
Chain of Beta-2 adrenergic receptor (Homo sapiens) (P07550 whole entry, looked up): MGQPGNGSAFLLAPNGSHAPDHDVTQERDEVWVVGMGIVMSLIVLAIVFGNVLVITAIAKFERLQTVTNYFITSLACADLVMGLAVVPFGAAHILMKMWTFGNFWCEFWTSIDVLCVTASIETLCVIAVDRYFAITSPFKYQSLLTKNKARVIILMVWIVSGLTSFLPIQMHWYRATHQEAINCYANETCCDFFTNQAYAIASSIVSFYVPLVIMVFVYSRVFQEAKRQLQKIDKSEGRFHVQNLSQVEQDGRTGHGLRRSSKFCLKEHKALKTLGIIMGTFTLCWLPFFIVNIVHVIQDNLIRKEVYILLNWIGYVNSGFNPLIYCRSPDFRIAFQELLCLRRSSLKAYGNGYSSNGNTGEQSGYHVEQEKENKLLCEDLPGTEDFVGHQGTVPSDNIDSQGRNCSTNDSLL
Chain of 5-hydroxytryptamine receptor 1B (Homo sapiens) (P28222 whole entry): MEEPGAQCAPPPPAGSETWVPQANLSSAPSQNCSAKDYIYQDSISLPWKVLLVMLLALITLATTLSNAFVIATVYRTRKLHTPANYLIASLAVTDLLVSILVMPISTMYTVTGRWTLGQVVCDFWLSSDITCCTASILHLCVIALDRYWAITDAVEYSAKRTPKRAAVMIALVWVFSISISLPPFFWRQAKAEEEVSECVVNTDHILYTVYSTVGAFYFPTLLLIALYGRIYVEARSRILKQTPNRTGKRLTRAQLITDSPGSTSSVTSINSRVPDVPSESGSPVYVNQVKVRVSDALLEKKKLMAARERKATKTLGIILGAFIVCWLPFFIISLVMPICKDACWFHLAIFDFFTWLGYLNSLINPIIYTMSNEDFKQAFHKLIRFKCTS
Chain of 5-hydroxytryptamine receptor 2A (Homo sapiens) (P28223 whole entry): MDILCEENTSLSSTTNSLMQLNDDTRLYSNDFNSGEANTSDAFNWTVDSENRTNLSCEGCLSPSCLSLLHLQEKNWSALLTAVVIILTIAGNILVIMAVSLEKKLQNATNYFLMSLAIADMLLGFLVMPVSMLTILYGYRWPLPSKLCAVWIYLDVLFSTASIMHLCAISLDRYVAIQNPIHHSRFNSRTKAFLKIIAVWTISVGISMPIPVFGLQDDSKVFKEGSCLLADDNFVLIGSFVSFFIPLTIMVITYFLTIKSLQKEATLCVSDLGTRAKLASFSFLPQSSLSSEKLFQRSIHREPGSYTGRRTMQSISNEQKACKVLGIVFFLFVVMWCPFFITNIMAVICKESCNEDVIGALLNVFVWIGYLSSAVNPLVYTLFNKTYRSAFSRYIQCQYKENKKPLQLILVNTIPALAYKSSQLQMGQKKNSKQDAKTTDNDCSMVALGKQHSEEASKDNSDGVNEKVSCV
Chain of 5-hydroxytryptamine receptor 4 (Homo sapiens) (Q13639 whole entry): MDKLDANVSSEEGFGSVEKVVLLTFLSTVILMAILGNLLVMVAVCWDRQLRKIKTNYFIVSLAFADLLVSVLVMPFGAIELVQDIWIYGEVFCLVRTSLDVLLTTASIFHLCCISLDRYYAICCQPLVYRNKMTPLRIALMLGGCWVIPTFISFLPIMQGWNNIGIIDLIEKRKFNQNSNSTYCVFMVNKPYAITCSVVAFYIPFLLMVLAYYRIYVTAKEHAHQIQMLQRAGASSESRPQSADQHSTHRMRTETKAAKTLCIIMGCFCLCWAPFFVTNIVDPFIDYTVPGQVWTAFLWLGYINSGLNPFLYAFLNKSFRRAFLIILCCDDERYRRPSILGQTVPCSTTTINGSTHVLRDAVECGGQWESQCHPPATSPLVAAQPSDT

SMILES: NCCc1cn(S(=O)(=O)c2c(Cl)nc3sccn23)c2ccccc12
- Kp [1]: 0.1
- Kp at 1 h [2]: 0.14
- Vd [3]: 24 L/kg
- inhibition [4]: < 50%
- Activity [5]: Dose-dependent effect
- Kp at 0.25 h [6]: 0.09
- Cmax [7]: 49 ng/mL
- Activity [8]: < 50%
- Cmax [9]: 130 ng/mL
- Activity [10]: inactive
- half-life [11]: > 1 h
- concentration at 4 h [12]: 98 ng/mL
- Kp at 4 h [13]: 1.39
- Tmax [14]: 2.3 h
- concentration at 2 h [15]: 3.2 ng/mL
- half-life [16]: > 1 h
- AUC [17]: 520 ng·h/mL
- Ki [18]: 679 nM
- half-life [19]: 6.6 h
- concentration at 4 h [20]: 372 ng/mL
- Papp [21]: 13.6 ×10⁻⁶ cm/s
- Activity [22]: 21%
- Kp at 2 h [23]: 0.33
- bioavailability [24]: 23%
- clearance [25]: 123 mL/min/kg
- AUC [26]: 190 ng·h/mL
- Vd [27]: 7.9 L/kg
- Activity [28]: Active
- half-life [29]: 5.4 h
- concentration at 4 h [30]: 6 ng/mL
- Activity [31]: 25%
- Activity [32]: 36%
- concentration at 0.5 h [33]: 66 ng/mL
- concentration at 1 h [34]: 14.2 ng/mL
- concentration at 4 h [35]: 4.3 ng/mL
